Assay results pooled from the literature.
Each line is one published result; the experiments were not run side by side.
Target: Cytoplasmic tyrosine-protein kinase BMX (BMX, Homo sapiens, UniProt P51813)
Residues used in one study (P51813 1-675): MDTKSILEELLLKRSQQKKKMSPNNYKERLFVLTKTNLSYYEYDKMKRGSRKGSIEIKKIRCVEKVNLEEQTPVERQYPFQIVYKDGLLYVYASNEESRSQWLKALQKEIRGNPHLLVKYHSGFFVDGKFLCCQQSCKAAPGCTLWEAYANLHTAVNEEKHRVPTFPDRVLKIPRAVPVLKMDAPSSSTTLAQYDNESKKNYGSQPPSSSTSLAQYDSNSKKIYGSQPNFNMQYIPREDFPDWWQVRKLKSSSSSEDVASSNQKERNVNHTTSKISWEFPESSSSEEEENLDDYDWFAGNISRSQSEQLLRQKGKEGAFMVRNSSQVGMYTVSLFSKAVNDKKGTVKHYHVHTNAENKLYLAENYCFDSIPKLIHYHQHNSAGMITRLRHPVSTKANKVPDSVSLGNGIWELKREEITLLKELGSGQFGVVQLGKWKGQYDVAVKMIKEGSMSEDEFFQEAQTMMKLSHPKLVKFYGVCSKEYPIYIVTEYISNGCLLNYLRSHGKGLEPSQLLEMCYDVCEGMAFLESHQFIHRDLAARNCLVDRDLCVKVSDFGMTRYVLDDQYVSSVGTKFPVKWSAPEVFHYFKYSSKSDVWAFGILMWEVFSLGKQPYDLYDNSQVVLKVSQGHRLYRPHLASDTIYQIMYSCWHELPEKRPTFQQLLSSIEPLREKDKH

SMILES	observed	technique	tested at	remaining binding [%]
F[C@@H]1CCN(c2nccc(-c3cnn4ncccc34)n2)C1	binding		1 µM	83
c1cncc(-c2cccc(Nc3nccc(NC4CCCCC4)n3)c2)c1	binding	competition with immobilised ligand	10 µM	82
C[C@@H]1CCN(c2nccc(-c3cnn4ncccc34)n2)C1	binding		1 µM	100
CCOCCn1cc(C(=O)Nc2ccc(-n3nc(-c4cccnc4)cc3C(F)(F)F)cn2)ccc1=O	cell-free assay	competition with immobilised ligand	1 µM	84
O=C(c1ccc(Nc2nccc(-c3cc4ccccc4s3)n2)cc1)N1CCC(N2CCCC2)CC1	binding	competition with immobilised ligand	1 µM	91
CNC(=O)[C@@H]1CC[C@@H](n2c(-c3ccc4cnccc4c3)nc3ccc(C(=O)NCc4cccc(C(N)=O)c4)cc32)C1	binding	competition with immobilised ligand	1 µM	100
COc1ccnn2ncc(-c3ccnc(N(C)C)n3)c12	binding		1 µM	100
CO[C@@H](C)c1c(Nc2ccc([C@H](N(C)C(=O)C3CCS(=O)(=O)CC3)C(F)(F)F)cc2)cnc2cc(Cl)nn12	cell-free assay	competition with immobilised ligand	1 µM	99
Nc1ncc2c(n1)-c1c([nH]c3ccc(C#CC4CC4)cc13)CCCC2	binding	competition with immobilised ligand	1 µM	86
O=C(Nc1c[nH]nc1C(=O)NC1CCNCC1)c1cc(F)cc(F)c1	binding	competition with immobilised ligand	1 µM	100
COc1ccc2cc(OCC3(C(=O)O)CN(C(=O)c4ccc(F)cc4)C3)ccc2c1	cell-free assay	competition with immobilised ligand	1 µM	87
c1cnn2ncc(-c3ccnc(N4CCC45COC5)n3)c2c1	binding		1 µM	90
O=C(NCCCN1CCOCC1)c1ccc(Nc2ncc(Cl)c(-c3ccc(Cl)s3)n2)cc1	binding	competition with immobilised ligand	1 µM	89
C[C@@H](c1ccc(-n2cnc3c(N)ncnc32)cc1)N1CCc2nn(C)c(Cc3ccccc3)c2C1=O	binding	competition with immobilised ligand	0.1 µM	52
O=C(c1ccc(Nc2ncc(Cl)c(-c3cc4ccccc4s3)n2)cc1)N1CCC(N2CCCC2)CC1	binding	competition with immobilised ligand	1 µM	75
CN1CCN(c2cnc3c(C4CCN(C(=O)c5ccc(OC(F)(F)F)cc5N)CC4)ncnc3c2)CC1	cell-free assay	competition with immobilised ligand	1 µM	100
N[C@@H]1CCN(c2nccc(-c3cnn4ncccc34)n2)C1	binding		1 µM	97
O=C(N1CCS(=O)(=O)CC1)N1C[C@H](c2ccc(OC(F)(F)F)cc2)C[C@H](c2nc(C3CC3)no2)C1	cell-free assay	competition with immobilised ligand	1 µM	100
FC(F)(F)Oc1cccc(-c2cnc3ccc(-c4ccncc4)nn23)c1	cell-free assay	competition with immobilised ligand	5 µM	86
C[C@H](c1cccc(C#N)c1)n1cc(Cl)cc(C(N)=O)c1=N	cell-free assay	competition with immobilised ligand	1 µM	77
Cc1cnn2ncc(-c3ccnc(N(C)C)n3)c2c1	binding		1 µM	96
